According to ChEMBL document CHEMBL2346636, “Synthesis and biological evaluation of substituted imidazoquinoline derivatives as mPGES-1 inhibitors” (Bioorg Med Chem, 2013):

Assays:
Prostaglandin E synthase = target: T1, Prostaglandin E synthase (Homo sapiens, UniProt O14684); assay: Inhibition of mPGES1 (unknown origin) transfected in HEK293 cells co-expressing COX1 using arachidonic acid as substrate assessed as inhibition of PGE2 production incubated for 30 mins prior to arachidonic acid addition measured after 60 mins by HTRF assay; type: cell-based
T1 sequence (O14684 whole entry): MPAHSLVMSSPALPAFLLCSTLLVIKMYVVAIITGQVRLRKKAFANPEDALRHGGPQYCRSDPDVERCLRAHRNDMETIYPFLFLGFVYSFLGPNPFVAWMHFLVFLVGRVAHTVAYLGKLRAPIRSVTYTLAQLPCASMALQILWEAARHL
Procedure, shortened: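 Enzyme source was microsomes from HEK293 cells co-transfected with mPGES-1 and COX-1, in 100 mM Tris-HCl pH 8.0 with 5 mM EDTA, 1 mM GSH, phenol and hematin. Compound was added in DMSO (final 1%) and preincubated 30 min at room temperature. Arachidonic acid in 0.1 M KOH started the reaction, which ran 60 min at room temperature. It was stopped with 1 M HCl, neutralized with 1 M NaOH, and PGE2 was quantified by HTRF.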

[1] = Half life of the compound in TFA at room temperature; type: physicochemical
Procedure, shortened: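 SEM- and Boc-protected compounds in TFA (100 equiv) at room temperature. Deprotection was monitored and reported as the time to half-conversion (T1/2) and the time to full conversion.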

[2] = Half life of the compound in HCl/THF at room temperature; type: physicochemical
Procedure, shortened: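 Boc-protected compound in 4 M HCl (10 equiv) in THF at room temperature. Deprotection was followed over time and reported as the time to half-conversion (T1/2) and the time to completion.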

[3] = Half life of the compound in NaOH/THF/MeOH at room temperature; type: physicochemical
Procedure, shortened: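 Boc-protected compound in 1 M NaOH (10 equiv) in THF/MeOH at room temperature. Deprotection was followed and reported as T1/2 (half-deprotection time) and the time to complete deprotection.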

[4] = Stability of the compound in NaOH/THF at room temperature; type: physicochemical
Procedure, shortened: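 SEM-protected compound in 1 M NaOH (10 equiv) in THF at room temperature. Deprotection was monitored for up to 12 h.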

[5] = Half life of the compound in TBAF/THF under reflux

Compound | IC50 (Prostaglandin E synthase) | other results
Cn1c(-c2ccccc2Cl)nc2c3ccc(Br)cc3[nH]c(=O)c21 | 9810 nM | –
Cn1c(=O)c2c(nc(-c3ccccc3Cl)n2C(=O)OC(C)(C)C)c2ccc(Br)cc21 | – | half-life [1]: < 5 min; half-life [2]: 30 min; half-life [3]: 15 min
Cn1c(-c2ccccc2Cl)nc2c3ccc(Br)cc3n(C)c(=O)c21 | > 10000 nM | –
O=c1[nH]c2cc(Br)ccc2c2nc(-c3ccccc3Cl)n(Cc3ccccc3)c12 | > 10000 nM | –
Cn1c(-c2ccccc2Cl)nc2c(=O)[nH]c3cc(Br)ccc3c21 | > 10000 nM | –
CNc1nc2cc(Br)ccc2c2nc(-c3ccccc3Cl)[nH]c12 | 631 nM | –
Nc1nc2cc(Br)ccc2c2[nH]c(-c3ccccc3Cl)nc12 | 1070 nM | –
Cn1c(=O)c2c(nc(-c3ccccc3Cl)n2COCC[Si](C)(C)C)c2ccc(Br)cc21 | – | half-life [1]: < 5 min; Stability [4]: Stable; half-life [5]: 30 min

Further molecules by falling IC50 (Prostaglandin E synthase), results first:

IC50 (Prostaglandin E synthase) | Compound | other results
387 nM | CN(C)c1nc2cc(Br)ccc2c2[nH]c(-c3ccccc3Cl)nc12 | –
226 nM | O=c1c2[nH]c(-c3ccccc3Cl)nc2c2ccc(Br)cc2n1Cc1ccccc1 | –
106 nM | CCn1c(=O)c2[nH]c(-c3ccccc3Cl)nc2c2ccc(Br)cc21 | –
85 nM | Cn1c(=O)c2[nH]c(-c3ccccc3Cl)nc2c2ccc(Br)cc21 | –
83 nM | S=c1[nH]c2cc(Br)ccc2c2nc(-c3ccccc3Cl)[nH]c12 | –
59 nM | CCSc1nc2cc(Br)ccc2c2[nH]c(-c3ccccc3Cl)nc12 | –
31 nM | CSc1nc2cc(Br)ccc2c2nc(-c3ccccc3Cl)[nH]c12 | –
